# According to ChEMBL document CHEMBL2331363, “Synthesis of a 2,4,6-trisubstituted 5-cyano-pyrimidine library and evaluation of its immunosuppressive activity in a Mixed Lymphocyte Reaction assay” (Bioorg Med Chem, 2013):
# Assays:
# [1] = molecular target: Serine/threonine-protein kinase mTOR (Homo sapiens) (UniProt P42345); assay: Inhibition of mTOR (unknown origin) at 10 uM
# [2] = Cytotoxicity against human Jurkat T cells after 48 hrs by WST1 assay; type: cell-based
# Outline: (§1)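 Jurkat T cells were seeded at 5.10⁴ cells per well and exposed to serial compound dilutions for 48 h at 37 °C and 5% CO₂. Part of the medium was removed, WST-1 tetrazolium salt was added, and cells were incubated further. Absorbance was read at 450 nm. Results are % cytotoxicity at each concentration, with CC₅₀ calculated.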
# [3] = Immunosuppressive activity in human RPMI1788 cells cocultured with human PBMC assessed as inhibition of [3H]thymidine incorporation at 10 uM incubated for 6 days prior to [3H]thymidine addition measured after 18 hrs by liquid scintillation counting; type: functional; details: RPMI-1788
# Outline: (§2)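 Effector PBMCs from heparinized healthy-donor blood were isolated over Lymphoprep and held at 1.2 × 10⁶ cells/mL in RPMI-1640 with 10% heat-inactivated FCS. Mitomycin-treated stimulator cells were at 0.45 × 10⁶ cells/mL. Cells were mixed with diluted compound and cultured at 37 °C, 5% CO₂. (methyl-³H)thymidine was added for the final 18 h, and filter-harvested cpm were counted by scintillation. Compounds were screened at one concentration, then dose-response IC₅₀ was determined. Values are means of two independent experiments.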
# [4] = Immunosuppressive activity in human RPMI1788 cells cocultured with human PBMC assessed as inhibition of [3H]thymidine incorporation incubated for 6 days prior to [3H]thymidine addition measured after 18 hrs by liquid scintillation counting; type: functional, cell-based; details: RPMI-1788; outline: as §2
# [5] = Growth inhibition of human Jurkat T cells at 10 uM after 48 hrs by WST1 assay; type: cell-based; outline: as §1
# [6] = test system: Serine/threonine-protein kinase B-raf (Homo sapiens), P15056 [V600E]; assay: Binding affinity to BRAF V600E mutant (unknown origin) at 10 uM relative to control
# Chain of Serine/threonine-protein kinase B-raf (Homo sapiens), P15056 [V600E] (P15056 whole entry V600E): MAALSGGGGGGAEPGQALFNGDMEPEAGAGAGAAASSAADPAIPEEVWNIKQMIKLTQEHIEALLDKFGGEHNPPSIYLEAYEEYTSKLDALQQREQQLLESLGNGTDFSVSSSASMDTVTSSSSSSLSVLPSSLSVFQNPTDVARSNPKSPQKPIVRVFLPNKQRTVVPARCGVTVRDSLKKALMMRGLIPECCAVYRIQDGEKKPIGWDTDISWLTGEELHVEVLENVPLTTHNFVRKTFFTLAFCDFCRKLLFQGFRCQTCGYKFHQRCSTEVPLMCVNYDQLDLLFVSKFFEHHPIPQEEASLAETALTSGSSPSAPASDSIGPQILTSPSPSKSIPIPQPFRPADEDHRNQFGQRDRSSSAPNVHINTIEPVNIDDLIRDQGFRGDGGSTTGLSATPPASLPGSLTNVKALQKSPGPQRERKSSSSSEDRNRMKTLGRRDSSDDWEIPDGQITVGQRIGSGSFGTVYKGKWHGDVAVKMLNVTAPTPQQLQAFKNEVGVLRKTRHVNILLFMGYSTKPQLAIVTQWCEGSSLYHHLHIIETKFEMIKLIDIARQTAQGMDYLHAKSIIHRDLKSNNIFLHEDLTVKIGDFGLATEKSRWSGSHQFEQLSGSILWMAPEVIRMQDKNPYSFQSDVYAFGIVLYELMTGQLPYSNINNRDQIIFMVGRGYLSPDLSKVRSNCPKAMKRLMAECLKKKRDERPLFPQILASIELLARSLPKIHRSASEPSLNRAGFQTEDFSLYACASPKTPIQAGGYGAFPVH
# [7] = molecular target: T1, Inhibitor of nuclear factor kappa-B kinase subunit alpha (Homo sapiens) (UniProt O15111); assay: Binding affinity to IKKalpha (unknown origin) at 10 uM relative to control
# T1 sequence (whole entry): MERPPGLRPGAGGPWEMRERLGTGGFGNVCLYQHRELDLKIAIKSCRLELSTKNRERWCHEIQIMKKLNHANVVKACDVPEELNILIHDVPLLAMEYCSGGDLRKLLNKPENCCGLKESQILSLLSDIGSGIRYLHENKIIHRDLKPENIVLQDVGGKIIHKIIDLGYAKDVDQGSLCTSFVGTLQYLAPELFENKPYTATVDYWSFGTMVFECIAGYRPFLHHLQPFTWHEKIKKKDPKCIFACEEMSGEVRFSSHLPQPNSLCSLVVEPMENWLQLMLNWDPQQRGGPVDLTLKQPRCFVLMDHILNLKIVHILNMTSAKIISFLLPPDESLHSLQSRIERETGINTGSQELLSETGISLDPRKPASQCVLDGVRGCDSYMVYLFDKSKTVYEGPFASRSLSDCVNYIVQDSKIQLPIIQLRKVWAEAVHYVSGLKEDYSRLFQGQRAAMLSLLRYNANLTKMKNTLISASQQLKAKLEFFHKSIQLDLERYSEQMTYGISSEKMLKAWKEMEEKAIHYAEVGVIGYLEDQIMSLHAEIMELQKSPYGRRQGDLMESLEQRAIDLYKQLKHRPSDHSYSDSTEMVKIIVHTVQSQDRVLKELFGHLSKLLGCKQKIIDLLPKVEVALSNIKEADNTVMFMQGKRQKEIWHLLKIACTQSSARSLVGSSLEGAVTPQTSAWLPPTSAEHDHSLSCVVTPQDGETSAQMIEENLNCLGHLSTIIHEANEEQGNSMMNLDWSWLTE
# [8] = molecular target: Serine/threonine-protein kinase B-raf (Homo sapiens) (UniProt P15056); assay: Binding affinity to BRAF (unknown origin) at 10 uM relative to control
# Chain of Serine/threonine-protein kinase B-raf (Homo sapiens) (P15056 whole entry): as the sequence (P15056 whole entry V600E) above, with E600V counted along it
# [9] = molecular target: Tyrosine-protein kinase JAK1 (Homo sapiens) (UniProt P23458); assay: Binding affinity to JAK1 (unknown origin) at 10 uM relative to control
# Chain of Tyrosine-protein kinase JAK1 (Homo sapiens) (P23458 whole entry): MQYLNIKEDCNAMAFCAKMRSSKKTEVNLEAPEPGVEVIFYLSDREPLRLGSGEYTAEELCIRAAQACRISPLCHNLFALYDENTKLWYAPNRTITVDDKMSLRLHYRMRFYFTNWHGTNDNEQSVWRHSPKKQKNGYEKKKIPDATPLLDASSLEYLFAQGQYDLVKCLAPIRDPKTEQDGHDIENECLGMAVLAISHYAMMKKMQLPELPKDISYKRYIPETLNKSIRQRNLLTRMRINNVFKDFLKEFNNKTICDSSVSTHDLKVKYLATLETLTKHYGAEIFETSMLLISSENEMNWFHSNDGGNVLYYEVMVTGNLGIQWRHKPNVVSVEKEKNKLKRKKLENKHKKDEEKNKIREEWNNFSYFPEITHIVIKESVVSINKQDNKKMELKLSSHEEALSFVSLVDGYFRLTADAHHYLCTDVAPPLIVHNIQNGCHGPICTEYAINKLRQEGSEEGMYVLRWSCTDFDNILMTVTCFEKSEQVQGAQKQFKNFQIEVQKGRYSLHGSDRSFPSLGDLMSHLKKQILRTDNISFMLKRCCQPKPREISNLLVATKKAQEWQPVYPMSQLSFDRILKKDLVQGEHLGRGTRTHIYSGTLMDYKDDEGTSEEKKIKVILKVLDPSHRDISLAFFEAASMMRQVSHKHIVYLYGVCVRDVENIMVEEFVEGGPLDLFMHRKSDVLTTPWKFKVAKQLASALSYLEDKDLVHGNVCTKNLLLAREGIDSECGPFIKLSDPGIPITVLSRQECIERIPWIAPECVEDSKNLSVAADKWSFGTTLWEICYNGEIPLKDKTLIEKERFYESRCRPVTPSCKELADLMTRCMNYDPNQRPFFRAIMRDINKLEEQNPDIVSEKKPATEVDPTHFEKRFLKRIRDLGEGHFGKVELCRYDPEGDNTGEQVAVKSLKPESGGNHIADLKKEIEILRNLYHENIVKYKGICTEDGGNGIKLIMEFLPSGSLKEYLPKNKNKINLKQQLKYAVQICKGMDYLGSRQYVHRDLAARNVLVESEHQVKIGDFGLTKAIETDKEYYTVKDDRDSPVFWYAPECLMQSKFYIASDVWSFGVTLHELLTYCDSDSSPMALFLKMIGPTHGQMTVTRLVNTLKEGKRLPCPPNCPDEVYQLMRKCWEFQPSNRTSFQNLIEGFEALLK
# [10] = molecular target: Serine/threonine-protein kinase 10 (Homo sapiens) (UniProt O94804); assay: Binding affinity to LOK (unknown origin) at 10 uM relative to control
# Chain of Serine/threonine-protein kinase 10 (Homo sapiens) (O94804 whole entry, looked up): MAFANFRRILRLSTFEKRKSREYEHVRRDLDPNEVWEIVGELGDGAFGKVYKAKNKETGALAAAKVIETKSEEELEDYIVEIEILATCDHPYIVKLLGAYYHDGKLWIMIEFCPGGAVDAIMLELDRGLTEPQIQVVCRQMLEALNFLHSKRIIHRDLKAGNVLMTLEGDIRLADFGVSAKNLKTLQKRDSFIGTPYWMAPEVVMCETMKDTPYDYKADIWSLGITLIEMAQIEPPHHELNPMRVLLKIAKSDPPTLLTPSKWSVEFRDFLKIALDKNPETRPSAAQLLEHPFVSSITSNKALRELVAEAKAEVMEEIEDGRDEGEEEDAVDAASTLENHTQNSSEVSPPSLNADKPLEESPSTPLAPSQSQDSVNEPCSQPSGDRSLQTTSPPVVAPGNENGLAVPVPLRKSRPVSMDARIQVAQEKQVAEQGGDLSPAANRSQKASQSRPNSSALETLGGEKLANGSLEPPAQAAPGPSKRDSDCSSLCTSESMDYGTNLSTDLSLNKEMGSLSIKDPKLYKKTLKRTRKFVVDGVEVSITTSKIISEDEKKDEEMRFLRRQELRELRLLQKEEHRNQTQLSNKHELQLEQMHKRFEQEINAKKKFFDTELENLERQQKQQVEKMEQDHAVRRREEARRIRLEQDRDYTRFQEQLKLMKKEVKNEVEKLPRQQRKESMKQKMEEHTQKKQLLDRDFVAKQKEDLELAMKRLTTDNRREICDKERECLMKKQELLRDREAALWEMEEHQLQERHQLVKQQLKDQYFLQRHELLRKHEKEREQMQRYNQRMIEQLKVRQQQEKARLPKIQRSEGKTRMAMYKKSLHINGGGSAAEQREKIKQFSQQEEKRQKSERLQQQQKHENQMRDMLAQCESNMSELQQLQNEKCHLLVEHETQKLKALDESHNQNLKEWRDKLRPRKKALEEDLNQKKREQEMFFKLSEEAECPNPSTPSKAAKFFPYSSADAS
# [11] = molecular target: Ribosomal protein S6 kinase alpha-6 (Homo sapiens) (UniProt Q9UK32); assay: Binding affinity to RSK4 (unknown origin) at 10 uM relative to control
# Chain of Ribosomal protein S6 kinase alpha-6 (Homo sapiens) (Q9UK32 whole entry): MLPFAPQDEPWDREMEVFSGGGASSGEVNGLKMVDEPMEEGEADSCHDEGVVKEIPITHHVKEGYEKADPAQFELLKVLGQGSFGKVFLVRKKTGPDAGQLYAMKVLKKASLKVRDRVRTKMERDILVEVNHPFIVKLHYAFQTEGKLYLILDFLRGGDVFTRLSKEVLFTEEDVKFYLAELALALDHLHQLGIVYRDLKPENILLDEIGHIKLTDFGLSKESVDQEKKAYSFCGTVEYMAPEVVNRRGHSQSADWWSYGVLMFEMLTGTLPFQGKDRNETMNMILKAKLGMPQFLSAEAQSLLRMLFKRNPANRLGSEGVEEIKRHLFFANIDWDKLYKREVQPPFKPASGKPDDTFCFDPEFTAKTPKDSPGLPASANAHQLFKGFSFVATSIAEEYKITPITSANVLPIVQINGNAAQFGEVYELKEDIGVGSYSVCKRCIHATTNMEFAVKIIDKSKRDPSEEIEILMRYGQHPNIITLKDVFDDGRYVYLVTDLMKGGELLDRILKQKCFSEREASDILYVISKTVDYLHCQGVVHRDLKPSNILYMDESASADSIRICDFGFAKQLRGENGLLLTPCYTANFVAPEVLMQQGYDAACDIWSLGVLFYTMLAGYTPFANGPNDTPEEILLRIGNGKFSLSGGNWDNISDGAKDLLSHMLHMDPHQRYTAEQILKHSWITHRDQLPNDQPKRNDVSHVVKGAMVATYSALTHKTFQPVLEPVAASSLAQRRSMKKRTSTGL
# [12] = molecular target: T2, Inhibitor of nuclear factor kappa-B kinase subunit beta (Homo sapiens) (UniProt O14920); assay: Binding affinity to IKKbeta (unknown origin) at 10 uM relative to control
# T2 sequence (whole entry): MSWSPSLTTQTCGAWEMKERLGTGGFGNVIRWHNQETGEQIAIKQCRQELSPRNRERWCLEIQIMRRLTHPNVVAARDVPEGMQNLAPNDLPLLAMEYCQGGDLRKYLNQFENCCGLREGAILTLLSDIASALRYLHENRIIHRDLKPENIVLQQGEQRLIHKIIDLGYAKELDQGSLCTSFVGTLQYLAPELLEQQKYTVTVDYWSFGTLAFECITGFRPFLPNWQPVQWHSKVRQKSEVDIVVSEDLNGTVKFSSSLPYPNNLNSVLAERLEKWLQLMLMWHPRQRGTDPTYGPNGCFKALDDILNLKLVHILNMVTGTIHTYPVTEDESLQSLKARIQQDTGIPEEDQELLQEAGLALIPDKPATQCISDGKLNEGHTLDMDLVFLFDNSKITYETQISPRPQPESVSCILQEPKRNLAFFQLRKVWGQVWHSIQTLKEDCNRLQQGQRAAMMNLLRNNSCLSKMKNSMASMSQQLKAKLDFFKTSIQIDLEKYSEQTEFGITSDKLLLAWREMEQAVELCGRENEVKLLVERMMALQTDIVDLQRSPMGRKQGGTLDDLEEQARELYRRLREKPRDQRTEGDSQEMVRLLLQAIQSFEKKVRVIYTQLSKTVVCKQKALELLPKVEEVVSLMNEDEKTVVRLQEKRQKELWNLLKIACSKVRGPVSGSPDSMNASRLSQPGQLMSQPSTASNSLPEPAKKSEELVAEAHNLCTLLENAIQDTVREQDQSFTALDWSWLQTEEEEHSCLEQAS
# [13] = molecular target: T3, Receptor-interacting serine/threonine-protein kinase 4 (Homo sapiens) (UniProt P57078); assay: Binding affinity to RIPK4 (unknown origin) at 10 uM relative to control
# T3 sequence (whole entry): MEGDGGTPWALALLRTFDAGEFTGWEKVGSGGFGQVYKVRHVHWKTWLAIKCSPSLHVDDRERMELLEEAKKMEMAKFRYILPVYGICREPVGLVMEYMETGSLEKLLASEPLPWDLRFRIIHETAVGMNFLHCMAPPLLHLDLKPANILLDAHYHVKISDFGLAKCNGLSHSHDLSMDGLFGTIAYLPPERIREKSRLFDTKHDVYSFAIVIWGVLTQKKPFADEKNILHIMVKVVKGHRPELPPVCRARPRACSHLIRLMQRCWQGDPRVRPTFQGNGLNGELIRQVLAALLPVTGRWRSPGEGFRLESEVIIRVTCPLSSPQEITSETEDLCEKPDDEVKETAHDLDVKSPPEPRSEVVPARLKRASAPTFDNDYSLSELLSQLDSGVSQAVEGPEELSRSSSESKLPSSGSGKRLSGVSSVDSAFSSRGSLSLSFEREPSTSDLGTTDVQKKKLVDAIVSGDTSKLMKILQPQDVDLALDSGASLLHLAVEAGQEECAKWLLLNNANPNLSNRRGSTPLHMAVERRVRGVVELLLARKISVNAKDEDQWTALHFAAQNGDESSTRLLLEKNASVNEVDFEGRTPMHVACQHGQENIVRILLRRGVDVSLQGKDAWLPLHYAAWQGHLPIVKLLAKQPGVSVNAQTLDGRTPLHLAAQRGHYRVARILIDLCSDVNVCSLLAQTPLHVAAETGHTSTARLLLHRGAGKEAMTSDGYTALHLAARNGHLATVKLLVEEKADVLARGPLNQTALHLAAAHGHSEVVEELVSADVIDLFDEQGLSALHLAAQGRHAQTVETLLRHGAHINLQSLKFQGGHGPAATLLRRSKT
structure (smiles),measurement,setting,value
COc1ccc(-c2nc(SCc3ccccc3)nc(N3CCOCC3)c2C#N)cc1,inhibition,[1],10%
same,CC50 at 48 h,[2],> 10000 nM
same,inhibition at 10 µM,[3],90%
same,IC50,[4],1600 nM
same,"inhibition at 48 h, 10 µM",[5],10%
same,Activity,[6],28%
same,Activity,[7],44%
same,Activity,[8],34%
same,Activity,[9],39%
same,Activity,[10],45%
same,Activity,[11],35%
same,Activity,[12],48%
same,Activity,[13],43%
